According to ChEMBL document CHEMBL1649261, “Pharmacodynamic profile of tigecycline against methicillin-resistant Staphylococcus aureus in an experimental pneumonia model” (Antimicrob Agents Chemother, 2009):
Converted amounts (≈) assume the structure as drawn.

Tests used:
Format in all cases: functional
[1] = system: Staphylococcus aureus; assay: Antibacterial activity against methicillin-susceptible Staphylococcus aureus ATCC 29213 by microdilution method
Outline: (§1)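 Tigecycline MIC measured in triplicate by broth microdilution following CLSI guidelines. Isolates were stored at −80°C in skim milk and subcultured twice on blood agar before testing.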

[2] = system: Staphylococcus aureus; assay: Antibacterial activity against hospital-acquired methicillin-resistant Staphylococcus aureus 152 by microdilution method; outline: as §1
[3] = system: Staphylococcus aureus; assay: Antibacterial activity against community-acquired methicillin-resistant Staphylococcus aureus 144 by microdilution method; outline: as §1
[4] = system: Staphylococcus aureus; assay: Antibacterial activity against community-acquired methicillin-resistant Staphylococcus aureus 156 by microdilution method; outline: as §1
[5] = system: Staphylococcus aureus; assay: Antibacterial activity against community-acquired methicillin-resistant Staphylococcus aureus 147 by microdilution method; outline: as §1
[6] = system: Staphylococcus aureus; assay: Antibacterial activity against hospital-acquired methicillin-resistant Staphylococcus aureus 56 by microdilution method; outline: as §1

Row | Structure (SMILES) | MIC [1] [µg/mL] | MIC [2] [µg/mL] | MIC [3] [µg/mL] | MIC [4] [µg/mL] | MIC [5] [µg/mL] | MIC [6] [µg/mL]
1 | CCC[C@@H]1C[C@@H](C(=O)N[C@@H]([C@H]2O[C@H](SC)[C@H](O)[C@@H](O)[C@H]2O)[C@H](C)Cl)N(C)C1 [CLINDAMYCIN] | 0.125 (≈ 0.294 µM) | 0.125 (≈ 0.294 µM) | > 16 | ≤ 0.5 | 0.125 (≈ 0.294 µM) | 0.25 (≈ 0.588 µM)
2 | C[C@H]1c2cccc(O)c2C(=O)C2=C(O)[C@]3(O)C(=O)C(C(N)=O)=C(O)[C@@H](N(C)C)[C@@H]3[C@@H](O)[C@@H]21.O [DOXYCYCLINE] | 0.5 | 0.5 | 0.5 | – | 2 | 8
3 | CC[C@H]1OC(=O)[C@H](C)[C@@H](O[C@H]2C[C@@](C)(OC)[C@@H](O)[C@H](C)O2)[C@H](C)[C@@H](O[C@@H]2O[C@H](C)C[C@H](N(C)C)[C@H]2O)[C@](C)(O)C[C@@H](C)C(=O)[C@H](C)[C@@H](O)[C@]1(C)O [ERYTHROMYCIN] | 1 (≈ 1.36 µM) | 1 (≈ 1.36 µM) | > 32 | > 32 | > 32 | 32 (≈ 43.6 µM)
